Yeast life ext – yeast lifespan extension. S. cerevisiae growth with nicotinamide, OD615; deaD strain in restrictive glucose medium. AID 775. inhibition of the nicotinamide effect, % at 10 µM. hit rate 0.68% among 130,000;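 active means inhibition above a set limit, placed 3 SD over the median of all compounds, cut at about 26% in these data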;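 further: 0% = nicotinamide-treated wells and 100% = cells grown without nicotinamide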
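Test system – modified budding yeast, DeaD strain · Compound – single dose 10 µM compound, 0.25% DMSO · Times – culture preincubation 4 h, compound exposure 48 h, both 30 °C · Detection – optical density (absorbance) at 615 nm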
bCat KO growth – beta-catenin-lacking colon tumor cell growth suppression | HCT116 beta-catenin knockout viability, CellTiter-Glo, 60 h; hits give low values | viability, % at 10 µM | hit rate 1.5% among 140,000;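 active means viability at or under a set limit, the compound median less 4 SD, cut at about 6% in these data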;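 further: 0% = Hyamine 1622 control at 20 µM and 100% = untreated cell control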
BB579 growth dn – yeast BB579 growth reduction in restrictive medium | hit rate 0.51% among 140,000 | S. cerevisiae BB579 growth, OD615, 48 h | inhibition, % at 10 µM;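 active means inhibition above a set limit, 3 SD over the mean compound inhibition, cut at about 44% in these data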
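Test system: DeaD yeast strain BB579 / Buffer or medium: restrictive glucose-based CSMM-D medium / Doses: single 10 µM dose / Schedule: 4 h cell preincubation, 48 h compound exposure, 30 °C humidified / Technique: culture absorbance at 615 nm / Controls: amphotericin B positive control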
sdo1 growth – restores growth of sdo1-depleted yeast; S. cerevisiae sdo1-depleted JHY4D growth rescue, OD600 30 h; hits give high values; pdr5 snq2 efflux-pump mutant strain; AID 817; z-score at 10 µM; hit rate 0.21% among 140,000;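 active means z-score above 3 at both the 24 hr and the 30 hr optical density reads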;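 further: z-score against mean and SD of all compound wells on the same plate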
PTEN del growth – growth suppressors of cells with PTEN tumor suppressor deletion. viability, % at 10 µM. AID 827. hit rate 1.2% among 140,000. HCT116 PTEN-null viability, CellTiter-Glo, 60 h; hits give low values;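 active means viability at or below a set limit, 4 SD under the median of all tested compounds, cut at about 3.7% in these data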;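 further: PTEN knockout HCT116 line with beta catenin targeted HCT116 as companion control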
An asterisk follows results filed as active; x = no result given. Sampled rows, rich in hits. Any-hit rate of the full collection: about 2.8%.

SMILES | Yeast life ext | bCat KO growth | BB579 growth dn | sdo1 growth | PTEN del growth
Cc1ccc(/C=C/C(=O)C2C(=O)c3ccccc3C2=O)cc1 | 42.3* | 64.3 | -20.0 | -2.66 | 66.2
Cc1ccc(C2CC(c3ccccc3)=NN2C(=S)Nc2ccccc2)o1 (stereo not drawn) | -11.0 | 8.2 | 2.4 | -1.45 | 11.2
COc1ccccc1OCCCc1c(C)n[nH]c1C | -30.1 | 93.0 | 99.6* | -2.7 | 98.7
CCOC(=O)c1c(NC(=O)C2CCCN(S(=O)(=O)c3ccc(C)cc3)C2)sc2c1CCCC2 (stereo not drawn) | 5.8 | 41.9 | -33.7 | 0.78 | 63.5
O=C(COc1ccc([N+](=O)[O-])cc1)N/N=C/c1cc([N+](=O)[O-])ccc1N1CCOCC1 | -1.8 | 87.9 | -19.9 | 0.93 | 87.3
Cc1ccc2occ(C(c3nnnn3Cc3ccccc3)N3CCOCC3)c(=O)c2c1 (stereo not drawn) | 26.1* | 95.8 | -42.3 | -0.52 | 97.5
COCCCNC(=O)/C(C#N)=C/c1cccc(NC(=O)c2ccccc2Cl)c1 | -1.2 | 50.6 | 20.6 | -1.31 | 57.7
O=C(COc1ccccc1)N1CCN=C1SCc1cccnc1 | -15.7 | 103.6 | 56.1* | 2.52 | 93.9
O=C(Nc1ccc(N2CCOCC2)cc1)c1ccc2nc(-c3ccco3)c(-c3ccco3)nc2c1 | -19.3 | 98.1 | -26.8 | -1.34 | 82.7
Cc1ccc(NC(=S)NC(NC(=O)c2ccccc2)C(Cl)(Cl)Cl)c(C)c1 (stereo not drawn) | -1.2 | 28.6 | -9.4 | -0.13 | 19.1
CC(C)Cn1c(=O)c(C(=O)Nc2cnccn2)c(O)c2ccccc21 | 67.8* | 95.4 | -23.4 | -1.46 | 110.1
c1ccc2c(c1)[nH]c1c(N3CCC4(CC3)OCCO4)ncnc12 | -4.0 | 52.5 | -47.7 | -0.21 | 52.5
O=C(Nc1ncc2c(n1)CC(c1ccco1)CC2=O)c1ccccc1 (stereo not drawn) | 0.0 | 89.4 | -18.7 | -0.49 | 100.0
CSc1ccc2c(c1)N(CCC1CCCCN1C)c1ccccc1S2 (stereo not drawn) | 8.4 | 1.2* | -25.7 | -1.99 | 1.4*
O=C(/C=C/Sc1ccccc1)c1ccc(Cl)cc1 | 27.9* | 10.6 | -58.1 | -1.69 | 7.8
COc1ccc(N=Cc2sc3ccccc3c2Cl)cc1 | -10.1 | 76.7 | -33.0 | 0.75 | 94.4
Cc1cccnc1Nc1nc(-c2ccc(O)cc2O)cs1 | -4.5 | 66.7 | -5.1 | -2.41 | 64.9
CN(C)CCNC(=O)/C(=C/c1ccc(-c2ccc(Cl)cc2Cl)o1)NC(=O)c1ccccc1 | -8.4 | 1.9* | 4.2 | 0.04 | 1.5*
O=C1CCN(C(=O)c2ccccc2)C2CCCCC12 (stereo not drawn) | -11.2 | 106.7 | -23.4 | 0.12 | 103.2
Cc1cnc(NC(=O)c2c(O)c3cccc4c3n(c2=O)CCC4)s1 | 9.8 | 80.5 | -13.9 | -2.58 | 83.9
CCN1C(=O)C(F)(CC)C(=O)c2ccccc21 (stereo not drawn) | 1.4 | 92.0 | -45.7 | 1.28 | 85.3
CCC(/C=C1\Sc2ccc(OC)cc2N1CCO)=C\c1sc2ccc(OC)cc2[n+]1CCO | 6.6 | 2.5* | -31.8 | 0.21 | 0.9*
COc1ccc(C(C)NC(=O)c2ccc([N+](=O)[O-])cc2)cc1OC (stereo not drawn) | 0.1 | 95.7 | -9.6 | 0.67 | 92.6
N#Cc1ncc(-c2ccc3c(c2)OCCOCCOCCOCCOCCO3)nc1C#N | 8.7 | 3.8* | -4.7 | -2.18 | 2.8*
Cc1ccc(NC(=O)c2c(O)c3ccccc3n(C)c2=O)nc1 | 10.0 | 77.1 | -62.0 | -0.55 | 60.2
SMILES | Yeast life ext | bCat KO growth | BB579 growth dn | sdo1 growth | PTEN del growth
CC(C)=C1C(=O)NN(c2cccc(Cl)c2)C1=O | 11.7 | 97.5 | 3.1 | 0.87 | 96.1
CCC(C)(C(=O)NC1CCCCC1)N(C(=O)Cc1cccs1)c1ccccc1 (stereo not drawn) | 11.1 | 72.3 | 3.4 | -1.16 | 73.6
O=C(COCC(=O)N/N=C/c1ccc(F)cc1)N/N=C/c1ccc(F)cc1 | 8.2 | 98.0 | -22.7 | 0.1 | 102.7
O=C(NC1CCCCC1)C(c1cccnc1)N(C(=O)CCl)c1ccc(F)cc1 (stereo not drawn) | 3.8 | 4.2* | -31.4 | 0.12 | 3.0*
CC1(C(=O)NC(=S)NNC(=O)c2ccncc2)CCCCC1 | 9.7 | 22.1 | -42.0 | 0.14 | 20.1
CCn1nc(C(=O)Nc2nc3ccc(C)cc3s2)c2ccccc2c1=O | -4.1 | 82.4 | -17.6 | -0.72 | 81.9
COc1cccc2c1C(=O)c1c(O)c3c(c(O)c1C2=O)C[C@@](O)(C(C)=O)C[C@@H]3O[C@H]1C[C@H](N)[C@H](O)[C@H](C)O1 | -1.2 | 0.8* | 38.6 | -2.02 | 0.8*
Cc1cccc(OCCCOc2cccc3cccnc23)c1C | -28.0 | 24.3 | 72.8* | -2.16 | 38.3
CCOC(=O)N1CCN(Cc2nc(-c3ccc(C)cc3)no2)CC1 | -10.7 | 91.8 | -30.4 | -0.75 | 95.4
O=S(=O)(Nc1cccc2cccnc12)c1ccc(S(=O)(=O)N2CCCC2)cc1 | 0.6 | 8.7 | -24.5 | -0.49 | 3.8*
COCCn1c(N)c(C(=O)Nc2sc3c(c2C(=O)OC)CCCC3)c2nc3ccccc3nc21 | -22.1 | 4.0* | -48.6 | -0.52 | 4.4
O=c1cc(C(F)(F)F)[nH]c2c(C(F)(F)F)cccc12 | -0.5 | 82.2 | 89.6* | -1.59 | 77.8
O=C1/C(=C/c2ccc(N3CCOCC3)o2)SC(=Nc2ccccc2)N1CCc1c[nH]c2ccccc12 | -0.2 | 1.4* | -44.4 | 0.45 | 1.4*
COc1ccc(-c2[nH]c(-c3ccc4c(c3)OCO4)nc2-c2ccccc2)cc1 | -23.0 | 1.3* | -39.5 | -1.81 | 1.4*
CCOc1ccccc1NC(=O)/C=C/c1ccccc1[N+](=O)[O-] | -3.0 | 93.9 | -8.5 | 0.98 | 90.8
CN(C)CCN(C)Cc1ccccc1Sc1cccc2ccccc12 | -5.2 | 1.2* | 4.8 | -0.25 | 1.5*
COc1ccc(-c2nc3ccccc3c(=O)n2N)cc1 | -21.9 | 85.5 | -4.4 | 1.06 | 82.8
CCC(C)(C)n1nnnc1C(c1cc2ccc(OC)cc2[nH]c1=O)N1CCc2ccccc2C1 (stereo not drawn) | 0.5 | 10.2 | -34.4 | -1.21 | 2.9*
COc1ccc2nc(Nc3nc(CSc4nnnn4-c4ccccc4)cc(=O)[nH]3)nc(C)c2c1 | -0.7 | 1.8* | -33.1 | 0.21 | 2.0*
CCc1ccccc1NC(=O)CN(C)C(=O)Cn1ncc(Cl)c(Cl)c1=O | -0.7 | 1.8* | -1.4 | 1.27 | 1.8*
FC(F)(F)c1nnc2c(Sc3ccccn3)nc3ccccc3n12 | -14.3 | 2.1* | -39.8 | 0.43 | 2.7*
CCc1oc2ccccc2c1C(=O)c1cc(Br)c(O)c(Br)c1 | -0.7 | 97.8 | 82.0* | -1.72 | 93.8
CCN(CC)S(=O)(=O)c1cc(C(=O)Nc2ccccc2[N+](=O)[O-])ccc1Cl | 1.7 | 8.9 | -20.2 | -0.38 | 2.5*
CC1=NC(C)Cc2ccccc21 (stereo not drawn) | -9.3 | 103.0 | 0.4 | 1.56 | 91.8
